Bioassay records deposited in PubChem by Johns Hopkins Ion Channel Center.
KCNQ1 block: blocks the human KCNQ1 potassium channel | 310,000 compounds, 1.3% hits | B-score at 10 µM | CHO-K1 KCNQ1, FluxOR thallium flux fluorescence; hits give high values | P51787;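 active means compounds whose thallium flux B-score, printed positive for inhibition, exceeds three library SD while starting fluorescence stays within three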;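 further: channel opened by potassium depolarization with thallium stimulus after 20 min compound exposure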
KCNQ1 act: potentiators or activators of human KCNQ1 potassium channel; CHO-K1 KCNQ1, thallium flux FluxOR fluorescence; hits give high values; B-score at 10 µM; 310,000 compounds, 0.35% hits;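 active means fluorescence ratio B-score, a plate-corrected score, at least three library SD, with initial intensity B-score within 5 SD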
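assay system = CHO-K1 cells stably expressing KCNQ1 | medium = assay buffer, equal DMSO in all wells | timing = 37 °C overnight plating, 90-min dark dye load, 20-min compound pretreatment | measured by = kinetic FluxOR thallium fluorescence, 10-s 1-Hz baseline, 110-s post-stimulus read | measure = fluorescence change relative to baseline, converted to B score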
hERG rescue: compounds protecting human hERG from proarrhythmic drug block; 310,000 compounds, 0.51% hits; Q12809; AID 1511; activation (rescue from dofetilide block), less the hit threshold, % at 10 µM; CHO-hERG, FluxOR thallium flux, dofetilide IC70 present;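 active means activation above the mean of controls blocked by dofetilide plus 5 SD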;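 further: thallium influx through hERG after potassium depolarization seen as dye fluorescence rise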
KCNK9 inh: human KCNK9 channel inhibition; HEK293 KCNK9, FluxOR thallium flux fluorescence; hits give low values; B-score at 10 µM; 310,000 compounds, 1.2% hits; AID 488922;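 active means ratio B-score over 3 SD below the library mean, with starting fluorescence within 5 SD of its mean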;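 further: negative B-score means less thallium flux so channel inhibition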
KCNK3 block: human KCNK3 channel inhibition, primary screen; 340,000 compounds, 0.84% hits; CHO-KCNK3 thallium flux, FluxOR fluorescence; hits give low values; O14649; B-score at 10 µM;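 active means B-score under library mean minus 4 SD, starting fluorescence ratio at most library mean plus 5 SD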;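 further: more negative B-score means stronger inhibition of thallium flux through KCNK3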
Target sequence (O14649 whole entry, looked up): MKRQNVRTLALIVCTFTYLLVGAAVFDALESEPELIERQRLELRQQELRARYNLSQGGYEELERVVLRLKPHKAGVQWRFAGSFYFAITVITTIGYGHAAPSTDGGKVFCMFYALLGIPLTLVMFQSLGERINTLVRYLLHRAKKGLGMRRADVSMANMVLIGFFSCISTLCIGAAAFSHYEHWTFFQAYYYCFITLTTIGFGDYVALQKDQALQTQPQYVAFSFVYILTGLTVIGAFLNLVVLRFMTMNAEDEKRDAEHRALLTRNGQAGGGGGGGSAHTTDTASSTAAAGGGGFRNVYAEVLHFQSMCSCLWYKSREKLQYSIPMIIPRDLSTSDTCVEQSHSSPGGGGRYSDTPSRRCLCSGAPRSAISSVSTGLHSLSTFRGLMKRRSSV
* = called active by the depositor; i = inactive; x = not tested or not shown. Only some compounds are listed: those with a hit (about 3.1% of all), similar ones and a draw of the others.

SMILES	KCNQ1 block	KCNQ1 act	hERG rescue	KCNK9 inh	KCNK3 block
C/C(=N\Nc1nc2c(s1)CCCC2)c1ccc(Cl)cc1	6*	i	-6	i	i
COc1cc(-c2nnc(NC(=O)CCS(=O)(=O)c3ccccc3)o2)cc(OC)c1OC	i	i	-9	i	i
N/C(Cc1cccc2ccccc12)=N\OC(=O)c1ccccc1F	i	i	-1	i	i
COC(=O)C1=C(C)Nc2nnnn2C1c1ccc(Cl)cc1Cl (stereo unspecified)	i	18*	-5	i	i
CCc1c(C2(O)CCCCC2)[nH]c2cnccc12	x	x	x	x	i
CC(C)CN(CCC(=O)O)CC(C)C	i	i	-4	i	i
Cn1c(=O)c2c(ncn2CCC(=O)N/N=C/c2ccccc2)n(C)c1=O	i	i	-5	i	i
Cc1nn2c(-c3ccncc3)nnc2c2ccccc12	i	i	-3	i	i
CCOc1ccc(/C=N/O)cc1	i	i	-6	i	i
O=C(/C=C/c1cn(-c2ccccc2)nc1-c1cccc(Cl)c1)N1CCN(c2ccccn2)CC1	7*	i	-23	i	i
CC1CCN(C(c2ccc(N(C)C)cc2)c2nnnn2Cc2ccc(F)cc2)CC1 (stereo unspecified)	i	i	-8	i	i
CN(c1ccccc1)S(=O)(=O)c1cccc(C(=O)OCC(=O)NCc2ccco2)c1	i	i	11*	i	i
O=[N+]([O-])c1ccccc1C1Nc2cccc3cccc(c23)N1	6*	i	-11	i	i
CN(Cc1ccccc1)C1=CC(=[N+]2CCCC2)CC(C)(C)C1	10*	i	-23	i	i
Cc1ccc(S(=O)(=O)N2CCN(C(=O)COC(=O)c3ccc(Br)o3)CC2)c(C)c1	i	i	-13	i	i
COc1ccc(OC)c(C2=C/C(=C/c3ccccn3)C(=O)O2)c1	i	i	-15	-7.6*	i
NCCSc1c(-c2ccc(Cl)cc2)[nH]c2ccccc12	i	i	-22	-7.3*	i
CCOc1cc(Br)cc(/C=C2\SC(=Nc3ccccc3)NC2=O)c1O	6*	i	1	i	i
COc1ccc(C(=O)Nc2cccc(-c3nnc(-c4ccco4)o3)c2)cc1	i	i	-27	i	i
N#Cc1ccc(NC(=O)Nc2ccc(Oc3ccc(NC(=O)Nc4ccc(C#N)cc4)cc3)cc2)cc1	9*	i	-15	i	i
COc1cc(C(=O)COC(=O)c2cccs2)cc(OC)c1OC	x	x	x	x	i
COc1ccc(CNS(=O)(=O)c2ccc(F)c(C(=O)Nc3ccc(OC)cc3)c2)cc1	i	i	4.8*	i	i
COc1ccc(C(=O)NC2CC2)cc1OC1CCN(Cc2ccc(Cl)cc2)CC1	i	i	-14	i	i
O=c1nc(/C=C/c2ccc(-c3ccc(F)cc3)o2)cc(C(F)(F)F)[nH]1	11*	i	-27	i	x
NC(N)=NCCCC(NC(=O)c1ccccc1)C(=O)Nc1ccc2ccccc2c1 (stereo unspecified)	x	x	x	x	i
SMILES	KCNQ1 block	KCNQ1 act	hERG rescue	KCNK9 inh	KCNK3 block
O=C(Cc1ccccc1)N/N=C/c1ccc2cccc(O)c2n1	i	i	9.4*	i	i
CCCC(=O)NC1=C(Cl)C(=O)c2ccccc2C1=O	x	x	x	x	-9.3*
CCN(CC)CCCC(C)Nc1nccc2c(Cl)cccc12 (stereo unspecified)	x	x	x	x	i
O=c1c(-c2ccccc2)c[nH]n1-c1cccc([N+](=O)[O-])c1	7*	i	-12	i	i
C=CCSc1nc(Oc2ccccc2)c2sccc2n1	6*	i	-6	i	i
CC(=O)c1c(O)cc(C)n(-c2ccc(F)cc2)c1=O	i	8*	-6	i	i
Cn1c(C(=O)N2CCCC(C(=O)NCc3cccs3)C2)cc2sccc21 (stereo unspecified)	i	i	6.0*	i	i
O=C(COC(=O)c1ccccc1Nc1cccc(C(F)(F)F)c1)NCc1ccco1	i	i	-1	i	-8.9*
